# Source: PubChem BioAssay (several laboratories)
# PMI activator = activators of human phosphomannose isomerase; purified human PMI, coupled resazurin fluorescence, 20 min; stronger effect = higher value; 1 = vehicle control, 0 substrate-free wells; activation factor at 20 µM; 0.005% of 190,000 active; AID 1214;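 active = activation factor of 2 or more at 20 µM, relative to plate controls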
# KCC2 mod = modulates chloride dependent transport by human KCC2; KCC2 cells, thallium flux FluoZin-2 fluorescence; B-score of Tl+ flux slope (higher = more flux/activation; lower = inhibition) at 10 µM; AID 1456; 2.2% of 190,000 active;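 active = thallium flux slope and its plate-corrected score both differing from the plate sample mean at a set confidence after two filtering rounds, in either direction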;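 also: slope of fluorescence scaled to starting intensity during 10 to 20 s after thallium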
# PMI act satM6P = activators of human phosphomannose isomerase at near-saturating mannose 6-phosphate; coupled PMI enzyme assay, resazurin fluorescence, 20 min; stronger effect = higher value; 1 = untreated enzyme, 0 = substrate-free blank; activation factor at 20 µM; 0.34% of 190,000 active;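 active = activation factor of 2 or more at 20 µM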
#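 assay system = human phosphomannose isomerase with PGI, G6PDH, diaphorase coupling enzymes | quantity = 15 ng/mL PMI | incubation = enzyme reaction with compound 20 min at room temperature | medium = HEPES pH 7.4 buffer with MgCl2 and Tween-20 | compound dosing = one concentration, 20 µM, in 1% DMSO | measured by = Diaphorase-driven resazurin-to-resorufin fluorescence, excitation 544, emission 590 nm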
# ROMK primary = modulators of human ROMK potassium channel. P48048. Tet-inducible ROMK, thallium flux fluorescence; actives lie on both sides. B-score at 10 µM. 2% of 130,000 active. AID 1918;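 active = signal ratio slope over the read window, or its plate-corrected B-score, at least 3 SD from the plate mean, either direction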;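 also: B-score of the F/F0 ratio slope over 7 to 12 s after thallium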
# ABCB1 inh = blocks JC-1 efflux by human ABCB1 transporter; CCRF-Adr cells, flow cytometry; 0.067% of 190,000 active; inhibition, % at 6.6 µM; in the data active = inhibition above about 40%;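 also: 0% = vehicle and 100% = reference inhibitor; higher value means more JC-1 retained so stronger ABCB1 efflux block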
# ABCG2 inh = human ABCG2 inhibition, ABCB1 as counter-screen | IgMXP3 cells, JC-1 efflux, flow cytometry | 0.1% of 190,000 active | inhibition, % at 6.6 µM;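 active = inhibition above 80%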;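 also: 0% = DMSO and 100% = nicardipine control wells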
# Target sequence (Q9UNQ0 whole entry, looked up): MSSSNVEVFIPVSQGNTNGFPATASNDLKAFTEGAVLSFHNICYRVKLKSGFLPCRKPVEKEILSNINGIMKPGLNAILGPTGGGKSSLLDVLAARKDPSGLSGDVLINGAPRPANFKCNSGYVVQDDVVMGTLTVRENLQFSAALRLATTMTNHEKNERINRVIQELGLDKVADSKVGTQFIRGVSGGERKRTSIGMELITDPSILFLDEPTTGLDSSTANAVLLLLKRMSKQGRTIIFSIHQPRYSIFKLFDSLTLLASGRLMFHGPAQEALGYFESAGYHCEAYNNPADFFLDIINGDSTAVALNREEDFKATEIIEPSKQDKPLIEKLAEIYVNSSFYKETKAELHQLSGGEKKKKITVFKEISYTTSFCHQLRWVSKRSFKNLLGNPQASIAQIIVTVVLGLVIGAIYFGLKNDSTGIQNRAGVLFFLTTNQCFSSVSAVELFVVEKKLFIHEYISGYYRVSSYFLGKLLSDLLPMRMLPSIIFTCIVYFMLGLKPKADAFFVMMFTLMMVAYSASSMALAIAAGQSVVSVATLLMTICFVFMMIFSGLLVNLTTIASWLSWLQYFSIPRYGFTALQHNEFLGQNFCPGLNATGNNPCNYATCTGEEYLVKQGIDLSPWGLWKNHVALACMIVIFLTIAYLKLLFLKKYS
#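 Test system: ABCG2 IgMXP3 and barcoded ABCB1 CCRF-Adr cell mix; Schedule: cells with compound and JC-1, 10 min at 25 °C, rotating, no wash; Technique: flow cytometry of retained JC-1 fluorescence; Measure: % inhibition of efflux relative to nicardipine and DMSO; Controls: nicardipine high and DMSO low controls.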
# KCC2 sec1 = confirmation of human KCC2 transport modulators; HEK293-KCC2, thallium flux, FluoZin2 fluorescence; stronger effect = higher value; normalised thallium flux (F/F0 slope) at 10 µM; shares compounds with KCC2 mod; 15% of 3,700 active;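 active = thallium flux slope above the same plate's solvent-only control mean plus 3 SD; inconclusive = the two replicate wells disagree; inactive = no significant difference from solvent-only control wells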
# KCC2 bumet counter = bumetanide-insensitive thallium flux in KCC2 cells with ouabain, counter-screen | shares compounds with KCC2 mod | HEK293-KCC2 + bumetanide/ouabain, thallium flux FluoZin2; stronger effect = higher value | normalized thallium flux at 10 µM | 49% of 3,700 active;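 active = thallium entry rate above the same plate's blocked-transporter control wells by more than 3 SD; inconclusive = the two repeat wells disagree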;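 also: raw slope of fluorescence over initial fluorescence between 10 and 20 s after thallium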
# KCC2 secondary2 = confirmation of human KCC2 transport modulators; HEK293-KCC2, thallium flux FluoZin2 fluorescence; actives lie on both sides; F/F0 rise rate, 10–20 s post-thallium; normalized thallium flux at 10 µM; shares compounds with KCC2 mod; 23% of 3,700 active;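 active = thallium flux slope more than 3 SD above or below the plate's solvent-only control mean, mostly below; inconclusive = the two repeat wells disagreed; inactive = no significant shift from solvent-only controls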;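 also: raw slope with 0.1% DMSO as baseline and bumetanide as block control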
# HEK counter1 = counter-screen for KCC2 modulators: effect in parental HEK293 cells; shares compounds with KCC2 mod; thallium flux FluoZin2, ouabain; baseline-ratio fluorescence slope, 10–20 s after thallium; thallium flux rate (normalised fluorescence) at 10 µM; 46% of 3,700 active; AID 1716;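 active = thallium flux rate significantly above the same plate's solvent-only control wells, beyond their mean plus 3 SD; inconclusive = the two replicate wells gave conflicting results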
# KCC2 ouabain = KCC2 (human) modulation, ouabain retest; AID 1717; raw Tl+ flux slope (below DMSO = inhibition, above = activation) at 10 µM; HEK293-KCC2, thallium flux FluoZin2 fluorescence; bidirectional: low = inhibitor, high = activator; 48% of 3,700 active; shares compounds with KCC2 mod;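 active = thallium flux slope beyond 3 SD from same-plate DMSO control mean in most replicates, usually higher, sometimes lower; inconclusive = repeat tests gave conflicting results; inactive = no significant difference from controls in most replicates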;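 also: slope of initial-normalized fluorescence between seconds 10 and 20 after thallium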
# HEK counter2 = acts in parental HEK cells, second KCC2 counter-screen; HEK293 parental, thallium flux FluoZin-2 fluorescence slope; AID 1718; 33% of 3,700 active; thallium flux slope at 10 µM; shares compounds with KCC2 mod;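 active = thallium flux slope above the same plate's solvent-control mean plus 3 SD in both duplicate wells; inconclusive = duplicate wells that disagreed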;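 also: run without ouabain in cells lacking the KCC2 cotransporter; slope of fluorescence scaled to its starting value between 10 and 20 s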
# * marks the source's active call; other numbers are inactive results; ? = inconclusive; · = no result given. In the library only some 3.3% were active in any assay of this set; here they are far more common.
SMILES,PMI activator,KCC2 mod,PMI act satM6P,ROMK primary,ABCB1 inh,ABCG2 inh,KCC2 sec1,KCC2 bumet counter,KCC2 secondary2,HEK counter1,KCC2 ouabain,HEK counter2
S=C1NC2(CCCCC2)N=C1c1ccccc1,0.9,4.7*,1,-1.1,0,-4,0.0095,0.03*,0.034,0.012*,?,0.012*
CCC(CC)C1C(C#N)=C(N)Oc2n[nH]c(C)c21 (centres undefined),0.9,·,1,-0.48,0,1,0.011,0.0072,0.032,0.0036,0.016*,0.011
CCN1CCN(CC(=O)Nc2ccc(Cl)c(S(=O)(=O)N(C)C)c2)CC1,1,0.51,1,-0.66,0,-1,·,·,·,·,·,·
CC(=O)CCc1ccc(Oc2nc(-c3cccnc3)nc3ccccc23)cc1,0.9,-0.67,0.9,-0.88,0,5,·,·,·,·,·,·
N#C/C(=C\c1ccc(-c2ccccc2Cl)o1)C(=O)Nc1nc2ccccc2s1,1,6.8*,1.1,-1.5,-4,-14,0.0069,0.024*,0.037,0.032*,0.029*,0.034*
CC1CCCCC1NCC(=O)NCc1ccc(F)cc1 (centres undefined),1.1,·,1.1,-0.35,0,0,·,·,·,·,·,·
CC(/C=C/c1ccccc1)=N/NC(=O)c1cccc(Br)c1,0.9,11*,0.9,-0.28,-1,2,0.011,0.037*,0.03,0.037*,0.03*,0.014*
CCNC(=S)Nc1ccccc1-c1ccccc1,0.9,0.21,0.9,-0.031,1,1,·,·,·,·,·,·
CCOCc1c(C(=O)OCC(=O)Nc2ccc(C)c(S(=O)(=O)N(C)C)c2)oc2ccccc12,0.8,-1.4,0.9,·,2,3,·,·,·,·,·,·
COc1ccc(/C=C2\C(=O)NC(=S)N2C(=O)c2ccc(C)cc2)cc1,0.9,7.5*,0.8,0.69,-2,-4,0.0062,0.021*,0.039*,0.019*,0.028*,0.021*
C=CCn1c(C)cc(C(=O)CSc2nnc(Cc3ccccc3)o2)c1C,0.9,·,0.9,-1.1,0,2,0.007,0.0062,0.03*,0.0036,0.017*,0.011
O=C(COC(=O)c1cccc(S(=O)(=O)NCc2ccccc2)c1)c1ccccc1,1,-0.24,1,0.34,1,8,·,·,·,·,·,·
CCCCOC(=O)C1CCCC(C(=O)OCCCC)N1 (centres undefined),1,-0.37,1,·,0,25,·,·,·,·,·,·
COCC(=O)NCCSc1c(C)[nH]c2ccccc12,0.9,-0.61,0.9,·,-2,-6,·,·,·,·,·,·
CCC(C)(C)NC(=O)C(c1cccnc1)N(C(=O)c1csnn1)c1ccc(C)cc1 (centres undefined),1.1,-0.97,1,-0.99,0,2,·,·,·,·,·,·
O=C(NCCc1ccc(Cl)cc1)C1CCN(S(=O)(=O)N2CCCC2)CC1,1.1,-6.7*,1.1,·,0,1,0.0068,0.0047,0.028,0.0078,0.019,0.011
